# Results reported in ChEMBL document CHEMBL5678805, “Intermittent administration of MEK inhibitor GDC-0973 plus PI3K inhibitor GDC-0941 triggers robust apoptosis and tumor growth inhibition” (Cancer Res, 2012).
# Activity calls are given as the source filed them. The calls are words filed in the database; no cut-off is given here.
# Columns and labels:
# [1] = target: RAC-alpha serine/threonine-protein kinase (Homo sapiens, UniProt P31749); assay: Inhibition of Akt1 (unknown origin)
# [2] = target: Tyrosine-protein kinase BTK (Homo sapiens, UniProt Q06187); assay: Inhibition of Btk (unknown origin)
# Sequence of Tyrosine-protein kinase BTK (Q06187 whole entry): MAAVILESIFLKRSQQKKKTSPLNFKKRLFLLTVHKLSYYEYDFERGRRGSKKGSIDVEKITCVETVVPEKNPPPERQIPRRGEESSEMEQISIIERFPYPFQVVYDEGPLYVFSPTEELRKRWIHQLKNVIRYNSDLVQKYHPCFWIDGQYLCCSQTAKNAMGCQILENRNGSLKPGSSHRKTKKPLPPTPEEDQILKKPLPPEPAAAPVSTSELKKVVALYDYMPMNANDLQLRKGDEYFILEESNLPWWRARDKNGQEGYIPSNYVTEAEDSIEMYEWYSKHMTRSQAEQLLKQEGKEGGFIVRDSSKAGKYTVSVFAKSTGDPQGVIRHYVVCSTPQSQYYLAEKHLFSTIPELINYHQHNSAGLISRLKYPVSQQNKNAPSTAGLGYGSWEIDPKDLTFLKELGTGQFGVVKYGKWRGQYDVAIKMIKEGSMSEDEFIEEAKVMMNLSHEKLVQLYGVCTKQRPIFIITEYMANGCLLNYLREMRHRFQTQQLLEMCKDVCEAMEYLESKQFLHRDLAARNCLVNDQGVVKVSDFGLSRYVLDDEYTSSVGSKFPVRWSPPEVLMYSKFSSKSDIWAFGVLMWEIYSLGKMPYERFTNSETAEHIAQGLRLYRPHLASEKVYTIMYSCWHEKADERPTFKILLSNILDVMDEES
# [3] = target: Calcium/calmodulin-dependent protein kinase type II subunit alpha (Homo sapiens, UniProt Q9UQM7); assay: Inhibition of CamK2a (unknown origin)
# Sequence of Calcium/calmodulin-dependent protein kinase type II subunit alpha (Q9UQM7 whole entry): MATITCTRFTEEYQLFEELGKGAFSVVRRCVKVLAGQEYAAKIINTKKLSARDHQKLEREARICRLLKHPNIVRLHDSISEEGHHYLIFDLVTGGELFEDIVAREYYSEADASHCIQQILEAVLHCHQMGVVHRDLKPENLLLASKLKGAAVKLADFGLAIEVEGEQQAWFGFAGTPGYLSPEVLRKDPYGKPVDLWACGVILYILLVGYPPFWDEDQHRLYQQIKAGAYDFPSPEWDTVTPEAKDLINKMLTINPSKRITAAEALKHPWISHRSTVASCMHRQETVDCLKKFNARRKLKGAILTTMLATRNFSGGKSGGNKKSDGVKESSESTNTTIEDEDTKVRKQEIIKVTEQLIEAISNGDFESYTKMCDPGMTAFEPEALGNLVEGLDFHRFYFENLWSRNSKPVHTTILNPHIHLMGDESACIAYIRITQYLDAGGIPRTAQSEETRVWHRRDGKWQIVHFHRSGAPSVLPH
# CDK6/cyclin D3 = CDK6/cyclin D3 (Homo sapiens, UniProt Q00534); assay: Inhibition of CDK6/cyclinD3 (unknown origin); format: protein-complex assay
# Sequence of CDK6/cyclin D3 (P30281 whole entry): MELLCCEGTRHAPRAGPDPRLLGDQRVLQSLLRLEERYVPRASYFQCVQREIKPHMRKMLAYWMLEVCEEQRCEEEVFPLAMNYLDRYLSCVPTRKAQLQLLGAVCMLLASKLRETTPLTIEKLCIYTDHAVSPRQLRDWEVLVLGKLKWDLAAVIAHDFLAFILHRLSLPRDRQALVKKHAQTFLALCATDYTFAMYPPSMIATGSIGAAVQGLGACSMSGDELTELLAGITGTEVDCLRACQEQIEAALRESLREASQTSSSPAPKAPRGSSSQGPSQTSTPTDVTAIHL
# Sequence of CDK6/cyclin D3 (Q00534 whole entry): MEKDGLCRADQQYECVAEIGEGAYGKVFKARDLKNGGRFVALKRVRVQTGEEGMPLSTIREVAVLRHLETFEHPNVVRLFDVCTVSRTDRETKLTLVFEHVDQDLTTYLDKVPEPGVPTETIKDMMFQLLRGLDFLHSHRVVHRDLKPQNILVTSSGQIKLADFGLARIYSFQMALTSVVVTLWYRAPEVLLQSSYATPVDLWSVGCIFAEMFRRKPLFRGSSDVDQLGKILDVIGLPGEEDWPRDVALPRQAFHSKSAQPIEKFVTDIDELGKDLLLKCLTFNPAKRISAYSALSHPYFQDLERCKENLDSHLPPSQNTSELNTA
# Casein kinase 2 = Casein kinase 2 (Homo sapiens, UniProt P67870+P68400+P19784+Q8NEV1); assay: Inhibition of CK2 (unknown origin); format: protein assay
# [4] = target: RAF proto-oncogene serine/threonine-protein kinase (Homo sapiens, UniProt P04049); assay: Inhibition of cRAF (unknown origin)
# Sequence of RAF proto-oncogene serine/threonine-protein kinase (P04049 whole entry): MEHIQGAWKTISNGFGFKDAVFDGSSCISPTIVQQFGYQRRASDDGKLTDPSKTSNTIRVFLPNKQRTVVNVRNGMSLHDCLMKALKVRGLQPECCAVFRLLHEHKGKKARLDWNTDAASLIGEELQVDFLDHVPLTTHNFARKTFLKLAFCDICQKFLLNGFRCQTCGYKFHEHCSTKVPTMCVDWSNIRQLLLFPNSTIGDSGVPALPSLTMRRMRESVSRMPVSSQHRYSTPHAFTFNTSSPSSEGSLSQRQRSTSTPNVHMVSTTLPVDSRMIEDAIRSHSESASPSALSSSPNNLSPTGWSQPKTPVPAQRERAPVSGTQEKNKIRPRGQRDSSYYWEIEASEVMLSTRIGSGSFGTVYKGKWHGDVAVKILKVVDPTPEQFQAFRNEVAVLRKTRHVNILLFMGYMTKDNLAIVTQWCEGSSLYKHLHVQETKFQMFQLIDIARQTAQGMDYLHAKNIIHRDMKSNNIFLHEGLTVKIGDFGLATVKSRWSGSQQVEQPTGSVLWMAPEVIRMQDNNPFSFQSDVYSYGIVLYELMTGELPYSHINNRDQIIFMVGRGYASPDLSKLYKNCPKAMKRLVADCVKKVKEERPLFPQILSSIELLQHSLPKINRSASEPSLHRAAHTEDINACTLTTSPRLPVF
# [5] = target: Epidermal growth factor receptor (Homo sapiens, UniProt P00533); assay: Inhibition of EGFR (unknown origin)
# Sequence of Epidermal growth factor receptor (P00533 whole entry): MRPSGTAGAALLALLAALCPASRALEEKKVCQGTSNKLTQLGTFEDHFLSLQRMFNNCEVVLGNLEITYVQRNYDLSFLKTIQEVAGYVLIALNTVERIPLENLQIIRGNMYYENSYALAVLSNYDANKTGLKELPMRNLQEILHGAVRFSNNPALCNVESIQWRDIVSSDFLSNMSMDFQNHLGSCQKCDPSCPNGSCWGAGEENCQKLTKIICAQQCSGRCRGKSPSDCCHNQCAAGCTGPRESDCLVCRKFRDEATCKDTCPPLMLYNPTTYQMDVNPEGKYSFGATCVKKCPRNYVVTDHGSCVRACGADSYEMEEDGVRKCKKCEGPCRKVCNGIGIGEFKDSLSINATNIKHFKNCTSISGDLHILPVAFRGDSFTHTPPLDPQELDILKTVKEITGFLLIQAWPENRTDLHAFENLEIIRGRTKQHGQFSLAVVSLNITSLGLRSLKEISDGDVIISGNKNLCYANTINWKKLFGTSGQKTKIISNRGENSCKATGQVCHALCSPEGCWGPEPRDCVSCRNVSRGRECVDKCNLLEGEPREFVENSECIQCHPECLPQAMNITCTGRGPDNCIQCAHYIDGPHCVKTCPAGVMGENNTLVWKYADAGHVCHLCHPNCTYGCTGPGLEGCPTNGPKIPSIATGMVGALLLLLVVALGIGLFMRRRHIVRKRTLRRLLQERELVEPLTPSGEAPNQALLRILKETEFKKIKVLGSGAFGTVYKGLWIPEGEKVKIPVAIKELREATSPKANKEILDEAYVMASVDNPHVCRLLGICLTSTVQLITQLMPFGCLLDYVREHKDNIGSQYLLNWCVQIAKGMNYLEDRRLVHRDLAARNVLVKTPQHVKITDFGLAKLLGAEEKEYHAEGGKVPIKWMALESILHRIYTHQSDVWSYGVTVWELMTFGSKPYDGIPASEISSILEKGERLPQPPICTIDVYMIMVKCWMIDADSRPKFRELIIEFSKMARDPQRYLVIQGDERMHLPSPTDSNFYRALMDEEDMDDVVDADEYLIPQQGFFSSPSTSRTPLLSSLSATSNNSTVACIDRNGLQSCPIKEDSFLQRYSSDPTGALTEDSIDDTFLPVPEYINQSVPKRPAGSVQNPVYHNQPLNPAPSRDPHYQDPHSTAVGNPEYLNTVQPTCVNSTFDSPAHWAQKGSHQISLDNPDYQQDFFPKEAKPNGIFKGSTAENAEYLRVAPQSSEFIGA
# [6] = target: Receptor-type tyrosine-protein kinase FLT3 (Homo sapiens, UniProt P36888); assay: Inhibition of Flt3 (unknown origin)
# [7] = target: Tyrosine-protein kinase HCK (Homo sapiens, UniProt P08631); assay: Inhibition of Hck (unknown origin)
# Insulin receptor = Insulin receptor (Homo sapiens, UniProt P06213); assay: Inhibition of insulin receptor (unknown origin)
# [8] = target: Tyrosine-protein kinase Lyn (Homo sapiens, UniProt P07948); assay: Inhibition of Lyn (unknown origin)
# [9] = target: Protein kinase C gamma type (Homo sapiens, UniProt P05129); assay: Inhibition of PKCg (unknown origin)
# MOLM-13 = assay: Antitumor activity against human MOLM-13 cells harboring FLT3 Y599_D600insFDFREYE and c-Cbl E366_Q409del mutant xenografted in mouse assessed as tumor growth inhibition at 10 mg/kg, po; format: functional; settings: read-out: TGI
# Method in brief: (§1)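 Human tumor xenografts in mice were dosed orally at the indicated mg/kg. Tumor volume was measured with calipers as (L×W×W)/2. %TGI = 100 × [1 − (AUC treatment/d)/(AUC vehicle/d)], using the area under the fitted tumor-growth curve per day for each dose group relative to vehicle.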
# MX1 = assay: Antitumor activity against human MX1 cells harboring PTEN null mutation xenografted in mouse assessed as tumor growth inhibition at 5 mg/kg, po; format: functional; settings: read-out: TGI; method in brief: as §1
# DLD-1 = assay: Antitumor activity against human DLD-1 cells harboring KRAS G13D/IDH1 G97D/SMO T640A/APC I1417 mutant xenografted in mouse assessed as tumor growth inhibition at 10 mg/kg, po; format: functional; settings: read-out: TGI
# Method in brief: (§2)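 Single-agent dose ranging in human tumor xenograft mice at 2.5, 5 or 10 mg/kg oral. Tumor volume was measured by caliper as (L×W×W)/2. %TGI = 100×[1 − AUC(treatment/d)/AUC(vehicle/d)] from the fitted growth curve per dose group, relative to vehicle.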
# HCT-116 = assay: Antitumor activity against human HCT-116 cells harboring KRAS G13D/PIK3CA […]/CTNNB1 S45del/CDKN2A G23fs mutant xenografted in mouse assessed as tumor growth inhibition at 10 mg/kg, po; format: functional; settings: read-out: TGI; method in brief: as §2
# FaDu = assay: Antitumor activity against human FaDu cells harboring SMAD4 del/TP53 R248L/CDKN2A mutant xenografted in mouse assessed as tumor growth inhibition at 2.5 mg/kg, po; format: functional; settings: read-out: TGI; method in brief: as §2
# 537-mel = assay: Antitumor activity against human 537-mel cells harboring PTEN null mutation xenografted in mouse assessed as tumor growth inhibition at 2.5 mg/kg, po; format: functional; settings: read-out: TGI
# Method in brief: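 Mice carrying human tumor xenografts dosed orally once daily for 21 consecutive days. Tumor volume measured by calipers as (L×W×W)/2. %TGI = 100×[1 − AUC(treatment/day)/AUC(vehicle/day)], using the area under the fitted growth curve relative to vehicle.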
# NCI-H2122 = assay: Antitumor activity against human NCI-H2122 cells harboring KRAS […]/LKB1 P281/TP53Q61L/C176Fl/CDKN2A mutant xenografted in mouse assessed as tumor growth inhibition at 5 mg/kg, po; format: functional; settings: read-out: TGI
# Method in brief: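 NCI-H2122 (KRAS G12C) NSCLC xenografts in mice were dosed orally once daily for 21 consecutive days. Tumor volume was measured with calipers as (L×W×W)/2, and body weight was tracked. %TGI was derived from the area under the fitted growth curve per day versus vehicle. Group means with SEM were reported.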
# SK-OV-3 = assay: Antitumor activity against human SK-OV-3 cells harboring FBXW7 R505L and CDKN2A mutant xenografted in mouse assessed as tumor growth inhibition at 10 mg/kg, po; format: functional; settings: read-out: TGI; method in brief: as §1
# Hs 695T = assay: Antiproliferative activity against human Hs 695T cells assessed reduction in cell viability incubated for 4 days in presence of 4-(2-(1H-indazol-4-yl)-6-((4-(methylsulfonyl)piperazin-1-yl)methyl)thieno[3,2-d]pyrimidin-4-yl)morpholine by celltiter-glo assay; format: functional; settings: time 4 day
# Method in brief: (§3)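 4-day CellTiter-Glo viability read-out on melanoma lines, cells exposed to increasing concentrations of each inhibitor alone and in combination.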
# Malme-3M = assay: Antiproliferative activity against human Malme-3M cells assessed reduction in cell viability incubated for 4 days in presence of 4-(2-(1H-indazol-4-yl)-6-((4-(methylsulfonyl)piperazin-1-yl)methyl)thieno[3,2-d]pyrimidin-4-yl)morpholine by celltiter-glo assay; format: functional; settings: time 4 day; method in brief: as §3
# [10] = Antitumor activity against human A375.X1 cells xenografted in mouse assessed as tumor growth inhibition at 3 mg/kg, po administered once a day for 21 days in presence of 4-(2-(1H-indazol-4-yl)-6-((4-(methylsulfonyl)piperazin-1-yl)methyl)thieno[3,2-d]pyrimidin-4-yl)morpholine; format: functional; settings: A375.X1, 504 h, time 21 day, read-out: TGI
# Method in brief: (§4)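 Human tumor xenografts in mice. Drugs given orally, as single agents or combined with the PI3K inhibitor. Schedules were daily (QD) or every third day (Q3D) over 21 days. Tumor volume was measured by caliper as (L×W×W)/2. %TGI = 100×[1 − AUC(treatment/d)/AUC(vehicle/d)] from fitted growth curves, with group means. Tumor lysates were immunoblotted for pS6.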
# A2058 [11] = assay: Antitumor activity against human A2058 cells xenografted in mouse assessed as tumor growth inhibition at 15 mg/kg, po administered every third day for 21 days in presence of 4-(2-(1H-indazol-4-yl)-6-((4-(methylsulfonyl)piperazin-1-yl)methyl)thieno[3,2-d]pyrimidin-4-yl)morpholine; format: functional; settings: A2058, 504 h, time 21 day, read-out: TGI; method in brief: as §4
# A2058 [12] = assay: Antitumor activity against human A2058 cells harboring BRAF V600E/PTEN deletion mutant xenografted in mouse assessed as decrease in cyclin D1 level at 15 mg/kg, po administered every third day for 21 days and measured after 8 hrs post dose in presence of 4-(2-(1H-indazol-4-yl)-6-((4-(methylsulfonyl)piperazin-1-yl)methyl)thieno[3,2-d]pyrimidin-4-yl)morpholine by Western blot analysis; format: functional, organism-based; settings: time 512.0 hrs
# A2058 [13] = assay: Antitumor activity against human A2058 cells harboring BRAF V600E/PTEN deletion mutant xenografted in mouse assessed as suppression of ERK phosphorylation at 15 mg/kg, po administered every third day for 21 days and measured after 72 hrs post dose by Western blot analysis; format: functional, organism-based; settings: time 576.0 hrs
# Sequence of RAC-alpha serine/threonine-protein kinase (P31749 whole entry): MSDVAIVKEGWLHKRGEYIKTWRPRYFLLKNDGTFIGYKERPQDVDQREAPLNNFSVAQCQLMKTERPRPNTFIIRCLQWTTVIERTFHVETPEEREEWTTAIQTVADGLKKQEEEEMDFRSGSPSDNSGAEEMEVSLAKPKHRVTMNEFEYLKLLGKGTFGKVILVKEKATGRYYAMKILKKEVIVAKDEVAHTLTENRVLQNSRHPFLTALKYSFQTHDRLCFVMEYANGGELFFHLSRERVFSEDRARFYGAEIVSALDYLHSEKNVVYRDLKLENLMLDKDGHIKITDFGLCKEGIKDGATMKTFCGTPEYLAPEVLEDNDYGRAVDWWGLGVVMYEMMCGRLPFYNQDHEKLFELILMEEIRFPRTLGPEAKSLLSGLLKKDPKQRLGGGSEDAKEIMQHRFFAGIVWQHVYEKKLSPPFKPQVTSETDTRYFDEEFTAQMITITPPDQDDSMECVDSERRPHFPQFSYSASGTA
compound,measurement,setting,value
O=C(c1ccc(F)c(F)c1Nc1ccc(I)cc1F)N1CC(O)([C@@H]2CCCCN2)C1 [COBIMETINIB],IC50,[1],> 10 µM
same,IC50,[2],> 10 µM
same,IC50,[3],> 10 µM
same,IC50,CDK6/cyclin D3,> 10 µM
same,IC50,Casein kinase 2,> 10 µM
same,IC50,[4],> 10 µM
same,IC50,[5],> 10 µM
same,IC50,[6],> 10 µM
same,IC50,[7],> 10 µM
same,IC50,Insulin receptor,> 10 µM
same,IC50,[8],> 10 µM
same,IC50,[9],> 10 µM
same,inhibition in vivo at 10 mg/kg,MOLM-13,36%
same,inhibition in vivo at 5 mg/kg,MX1,26%
same,inhibition in vivo at 10 mg/kg,DLD-1,49.5%
same,inhibition in vivo at 10 mg/kg,HCT-116,84.5%
same,inhibition in vivo at 2.5 mg/kg,FaDu,4%
same,inhibition in vivo at 2.5 mg/kg,537-mel,69%
same,inhibition in vivo at 5 mg/kg,NCI-H2122,49%
same,inhibition in vivo at 10 mg/kg,SK-OV-3,63%
same,Activity,Hs 695T,60%
same,Activity,Malme-3M,60%
same,inhibition in vivo at 3 mg/kg,[10],69%
same,inhibition in vivo at 15 mg/kg,A2058 [11],83%
same,Activity,A2058 [12],Active
same,Activity,A2058 [13],Active
